{"source": "ChEMBL document CHEMBL2010798", "about": "“Selenium-containing naphthalimides as anticancer agents: design, synthesis and bioactivity” (Bioorg Med Chem, 2012)", "key": {"HeLa": {"tested_on": "HeLa", "experiment": "Cytotoxicity against human HeLa cells by MTT assay", "format": "functional, cell-based"}, "K562": {"tested_on": "K562", "experiment": "Cytotoxicity against human K562 cells by MTT assay", "format": "functional, cell-based"}, "HCT-116": {"tested_on": "HCT-116", "experiment": "Cytotoxicity against human HCT116 cells by MTT assay", "format": "functional, cell-based"}, "A549": {"tested_on": "A549", "experiment": "Cytotoxicity against human A549 cells by MTT assay", "format": "functional, cell-based"}, "MCF7": {"tested_on": "MCF7", "experiment": "Cytotoxicity against human MCF7 cells by MTT assay", "format": "functional, cell-based"}, "Nucleic Acid [1]": {"tested_on": "Nucleic Acid", "experiment": "Binding affinity to calf thymus DNA assessed as hyperchromic effect at 10 uM by UV-Vis spectrophotometric analysis", "format": "nucleic-acid assay", "conditions": "Bos taurus, in the assay text read “hypochromic” for “hyperchromic”", "how_it_was_run": "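Its concentration was set by absorption at 260 nm (6600 M⁻¹ cm⁻¹), and it was stored at 4 °C and used within 4 days. UV–vis absorption spectra of compound (10) were recorded in 20 mM Tris–HCl, pH 7.5, 25 °C, with ct-DNA increasing from 0 to 160.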"}, "Nucleic Acid [2]": {"tested_on": "Nucleic Acid", "experiment": "Binding affinity to calf thymus DNA by fluorescence quenching technique", "format": "nucleic-acid assay", "conditions": "Bos taurus", "how_it_was_run": "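Calf thymus DNA was prepared as in line 1. Compound was held at 10 while ct-DNA was titrated at 0, 10, 20, 40, 60, 80, 100, 120, 140 and 160 in 20 mM Tris–HCl, pH 7.5. Solutions were equilibrated for 1 day at 25 °C in the dark, and fluorescence emission was recorded. Kb was fitted to a single-site quenching equation.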"}}, "note": "Activity calls are given as the source filed them. The calls are words filed in the database; no cut-off is given here.", "data": [{"molecule": "Cc1ccc([Se]CCNc2ccc3c4c(cccc24)C(=O)N(CCN(C)C)C3=O)cc1", "values": [{"measurement": "IC50", "setting": "HeLa", "result": "> 25", "unit": "µM"}, {"measurement": "IC50", "setting": "K562", "result": 21.3, "unit": "µM"}, {"measurement": "IC50", "setting": "HCT-116", "result": 20, "unit": "µM"}, {"measurement": "IC50", "setting": "A549", "result": 21, "unit": "µM"}, {"measurement": "IC50", "setting": "MCF7", "result": 19.3, "unit": "µM"}]}, {"molecule": "CCN(CC)CCN1C(=O)c2cccc3c(NCC[Se]c4ccccc4)ccc(c23)C1=O", "values": [{"measurement": "IC50", "setting": "HeLa", "result": 15.5, "unit": "µM"}, {"measurement": "IC50", "setting": "K562", "result": 8.9, "unit": "µM"}, {"measurement": "IC50", "setting": "HCT-116", "result": 14.6, "unit": "µM"}, {"measurement": "IC50", "setting": "A549", "result": 10.7, "unit": "µM"}, {"measurement": "IC50", "setting": "MCF7", "result": 11.9, "unit": "µM"}]}, {"molecule": "CN(C)CCN1C(=O)c2cccc3cc(N)cc(c23)C1=O", "note": "[AMONAFIDE]", "values": [{"measurement": "IC50", "setting": "K562", "result": "> 50", "unit": "µM"}]}, {"molecule": "CN(C)CCN1C(=O)c2cccc3c(N4CC[Se]CC4)ccc(c23)C1=O", "values": [{"measurement": "IC50", "setting": "HeLa", "result": 5.6, "unit": "µM"}, {"measurement": "IC50", "setting": "K562", "result": 5.3, "unit": "µM"}, {"measurement": "IC50", "setting": "HCT-116", "result": 5.4, "unit": "µM"}, {"measurement": "IC50", "setting": "A549", "result": 8.7, "unit": "µM"}, {"measurement": "IC50", "setting": "MCF7", "result": 5.3, "unit": "µM"}]}, {"molecule": "CCCCN1C(=O)c2cccc3c(NCC[Se]c4ccccc4)ccc(c23)C1=O", "values": [{"measurement": "IC50", "setting": "HeLa", "result": "> 25", "unit": "µM"}, {"measurement": "IC50", "setting": "K562", "result": "> 25", "unit": "µM"}, {"measurement": "IC50", "setting": "HCT-116", "result": "> 25", "unit": "µM"}, {"measurement": "IC50", "setting": "A549", "result": "> 25", "unit": "µM"}, {"measurement": "IC50", "setting": "MCF7", "result": "> 25", "unit": "µM"}]}, {"molecule": "CN(C)CCN1C(=O)c2cccc3c(NCC[Se]c4ccc(OC(F)(F)F)cc4)ccc(c23)C1=O", "values": [{"measurement": "IC50", "setting": "HeLa", "result": "> 25", "unit": "µM"}, {"measurement": "IC50", "setting": "K562", "result": 9.4, "unit": "µM"}, {"measurement": "IC50", "setting": "HCT-116", "result": 9.9, "unit": "µM"}, {"measurement": "IC50", "setting": "A549", "result": 14.4, "unit": "µM"}, {"measurement": "IC50", "setting": "MCF7", "result": 16.4, "unit": "µM"}]}, {"molecule": "CN(C)CCN1C(=O)c2cccc3c(NCC[Se]c4ccccc4)ccc(c23)C1=O", "values": [{"measurement": "IC50", "setting": "HeLa", "result": 16.8, "unit": "µM"}, {"measurement": "Activity", "setting": "Nucleic Acid [1]", "result": "Active"}, {"measurement": "Kb", "setting": "Nucleic Acid [2]", "result": 2.43, "unit": "×10⁴ /M"}, {"measurement": "IC50", "setting": "K562", "result": 11.7, "unit": "µM"}, {"measurement": "IC50", "setting": "HCT-116", "result": 19.5, "unit": "µM"}, {"measurement": "IC50", "setting": "A549", "result": 17.4, "unit": "µM"}, {"measurement": "IC50", "setting": "MCF7", "result": 18.2, "unit": "µM"}]}, {"molecule": "COc1ccc([Se]CCNc2ccc3c4c(cccc24)C(=O)N(CCN(C)C)C3=O)cc1", "values": [{"measurement": "IC50", "setting": "HeLa", "result": 17.9, "unit": "µM"}, {"measurement": "IC50", "setting": "K562", "result": 16.6, "unit": "µM"}, {"measurement": "IC50", "setting": "HCT-116", "result": 17.6, "unit": "µM"}, {"measurement": "IC50", "setting": "A549", "result": 22.3, "unit": "µM"}, {"measurement": "IC50", "setting": "MCF7", "result": 18.3, "unit": "µM"}]}, {"molecule": "CCCCCCCCN1C(=O)c2cccc3c(NCC[Se]c4ccccc4)ccc(c23)C1=O", "values": [{"measurement": "IC50", "setting": "HeLa", "result": 16.7, "unit": "µM"}, {"measurement": "IC50", "setting": "K562", "result": 18.7, "unit": "µM"}, {"measurement": "IC50", "setting": "HCT-116", "result": 18.1, "unit": "µM"}, {"measurement": "IC50", "setting": "A549", "result": 20.6, "unit": "µM"}, {"measurement": "IC50", "setting": "MCF7", "result": 11.6, "unit": "µM"}]}, {"molecule": "CN(C)CCN1C(=O)c2cccc3c(NCCSc4ccccc4)ccc(c23)C1=O", "values": [{"measurement": "IC50", "setting": "HeLa", "result": 15.1, "unit": "µM"}, {"measurement": "Activity", "setting": "Nucleic Acid [1]", "result": "Active"}, {"measurement": "Kb", "setting": "Nucleic Acid [2]", "result": 8.26, "unit": "×10⁴ /M"}, {"measurement": "IC50", "setting": "K562", "result": 11.2, "unit": "µM"}, {"measurement": "IC50", "setting": "HCT-116", "result": 16.4, "unit": "µM"}, {"measurement": "IC50", "setting": "A549", "result": 18, "unit": "µM"}, {"measurement": "IC50", "setting": "MCF7", "result": 19.1, "unit": "µM"}]}]}
